We go through seven compounds from paper PMC5801006 (European journal of medicinal chemistry, 2017).

Read-outs that look alike come from different tables or passages of the source.

The target of data set [1] is P-gp (Homo sapiens, UniProt P08183). The data set is described as follows: Calcein-AM assay in MDCK-MDR1 cells. Particulars: n.a. = not active, mean of n ≥ 3 ± SEM. It is filed as cell-based.
Data set [2] concerns BxPC3. The data set is described as follows: MTT viability, 48 h. It is filed as cell-based, human. Particulars: read-out: Activity, EC50 BxPC3.
In data set [3] the test system is KCKO. The data set is described as follows: MTT viability, 48 h. It is filed as cell-based, mouse. Particulars: read-out: Activity, EC50 KCKO.
The subject of data set [4] is KP02 tumors. The data set is described as follows: In vivo tumor growth, subcutaneous KP02 tumors in C57BL/6 mice.
Data set [5] relates to pancreatic cancer cell lines. Kind of data set: MTT viability, summary over the panel of pancreatic cancer cell lines. Particulars: 48 h, read-out: Cytotoxic EC50 values in most of the cell lines studied.
Data set [6] has as its system KP02 tumor cells. The data set is described as follows: ROS involvement: MTT viability with antioxidants α-tocopherol or NAC. It is filed as cell-based, mouse. To be noted: KP02, 4 μM compound 48 h; for Rescue of cell death by NAC: 100 μM NAC; for Rescue of cell death by α-tocopherol: 100 μM α-tocopherol 1 hour prior.
The subject of data set [7] is Panc02. The data set is described as follows: MTT viability, 48 h. It is filed as cell-based, mouse. Particulars: read-out: Activity, EC50 Panc02.
Data set [8] concerns MIAPaCa-2. Kind of data set: MTT viability, 48 h. It is filed as cell-based, human. Particulars: read-out: Activity, EC50 MIAPaCa-2, 48 hr treatment.
The format of data set [9] is in vivo. To be noted: for PCV: 7 at 750nmol/100μL, 1 and 2 at 1500nmol/100 μL, 2 weeks, n = 3, control 47.5 ± 3; for Necropsy/histology findings (pulmonary metastases, nephropathy) / Mouse weight at necropsy: after 2 weeks daily i.p. treatment; for Mouse weight at necropsy: vehicle 19.5± 0.5; for Treatment-related deaths: 750 nmol/100μL i.p. daily for two weeks.
Data set [10] has as its system caspase-3 in KP02 cells. The data set is described as follows: Caspase-3 activation. To be noted: KP02, 25 μM, 5 hours, relative to vehicle. It is filed as cell-based, mouse. Summed up:
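KP02 cells (DMEM/Ham's F-12 1:1, 10% FBS, 37 °C, 5% CO2) seeded at 1 × 10^4/well 24 h before treatment. Exposed to 25 μM test compound for 5 h, with or without α-tocopherol (100 μM) or Z-DEVD-FMK (1 μM). Caspase-Glo reagent with luminogenic caspase substrate added, shaken 30 s, then 90 min at room temperature. Luminescence read relative to DMSO-treated cells. Triplicates; n ≥ 3 independent experiments, mean ± SEM.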

Data set [11] has as its system AsPC1. Kind of data set: MTT viability, 48 h. It is filed as cell-based, human. Particulars: read-out: Activity, EC50 AsPC1.
Data set [12] concerns KP02. The data set is described as follows: MTT viability, 48 h. To be noted: read-out: Activity, EC50 KP02. It is filed as cell-based, mouse.
Data set [13] has as its target σ1 receptor (Homo sapiens, UniProt Q99720). Kind of data set: σ1 binding by flow cytometry in MCF7σ1 cells. To be noted: displacement of σ1 fluorescent compound, 0.1 nmol/L-10 μM. Summed up: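 MCF7 cells engineered for σ1 (DMEM, 10% FBS) incubated with test compound at 0.1, 1, 10, 100 nmol/L, 1 and 10 μM. Then 100 nmol/L σ1 fluorescent probe added for 75 min at 37 °C, with F390 (10 μM) co-incubated to mask σ2. Cells washed twice with PBS, detached (10 min, 37 °C), pelleted and resuspended in PBS. Fluorescence read by flow cytometry through a 530 nm band-pass filter, 50,000 events per sample.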
A general note: In flow cytometry, cells or beads pass a laser one at a time.

Data set [14] has as its system Panc-1. Kind of data set: MTT viability, 48 h. It is filed as cell-based, human. Particulars: read-out: Activity, EC50 Panc-1.
The test system of data set [15] is mitochondrial superoxide in KP02 cells. The data set is described as follows: Mitochondrial superoxide detection. It is filed as cell-based, mouse. Particulars: KP02, 50 μM, 2 hours, MitoSOX Red. Summed up:
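KP02 cells seeded in 12-well plates 24 h ahead, then exposed to 50 μM test compound for 2 h at 37 °C, with or without α-tocopherol. Stained with MitoSOX Red (5 μM); after 2 h, washed with PBS, harvested with trypsin/EDTA and washed again. Oxidised dye (emission ~580 nm) read by flow cytometry in FL3 as mean fluorescence intensity. Triplicates.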

Data set [16] relates to pancreatic cancer cell lines.
The mark [17] stands for this setting: 750 nmol/100μL vehicle i.p. daily for two weeks, vehicle mean 596 mm^3.
Setting [18] is: 1500 nmol/100μL vehicle i.p. daily for two weeks, vehicle mean 592 mm^3.

Chain of σ1 receptor (Q99720 whole entry): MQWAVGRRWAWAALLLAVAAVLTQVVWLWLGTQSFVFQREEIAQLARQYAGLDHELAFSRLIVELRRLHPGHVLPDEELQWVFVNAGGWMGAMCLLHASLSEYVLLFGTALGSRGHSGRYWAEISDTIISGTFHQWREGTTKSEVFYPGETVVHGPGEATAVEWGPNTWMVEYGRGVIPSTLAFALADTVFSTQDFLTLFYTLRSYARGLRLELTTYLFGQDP
Chain of P-gp (P08183 whole entry): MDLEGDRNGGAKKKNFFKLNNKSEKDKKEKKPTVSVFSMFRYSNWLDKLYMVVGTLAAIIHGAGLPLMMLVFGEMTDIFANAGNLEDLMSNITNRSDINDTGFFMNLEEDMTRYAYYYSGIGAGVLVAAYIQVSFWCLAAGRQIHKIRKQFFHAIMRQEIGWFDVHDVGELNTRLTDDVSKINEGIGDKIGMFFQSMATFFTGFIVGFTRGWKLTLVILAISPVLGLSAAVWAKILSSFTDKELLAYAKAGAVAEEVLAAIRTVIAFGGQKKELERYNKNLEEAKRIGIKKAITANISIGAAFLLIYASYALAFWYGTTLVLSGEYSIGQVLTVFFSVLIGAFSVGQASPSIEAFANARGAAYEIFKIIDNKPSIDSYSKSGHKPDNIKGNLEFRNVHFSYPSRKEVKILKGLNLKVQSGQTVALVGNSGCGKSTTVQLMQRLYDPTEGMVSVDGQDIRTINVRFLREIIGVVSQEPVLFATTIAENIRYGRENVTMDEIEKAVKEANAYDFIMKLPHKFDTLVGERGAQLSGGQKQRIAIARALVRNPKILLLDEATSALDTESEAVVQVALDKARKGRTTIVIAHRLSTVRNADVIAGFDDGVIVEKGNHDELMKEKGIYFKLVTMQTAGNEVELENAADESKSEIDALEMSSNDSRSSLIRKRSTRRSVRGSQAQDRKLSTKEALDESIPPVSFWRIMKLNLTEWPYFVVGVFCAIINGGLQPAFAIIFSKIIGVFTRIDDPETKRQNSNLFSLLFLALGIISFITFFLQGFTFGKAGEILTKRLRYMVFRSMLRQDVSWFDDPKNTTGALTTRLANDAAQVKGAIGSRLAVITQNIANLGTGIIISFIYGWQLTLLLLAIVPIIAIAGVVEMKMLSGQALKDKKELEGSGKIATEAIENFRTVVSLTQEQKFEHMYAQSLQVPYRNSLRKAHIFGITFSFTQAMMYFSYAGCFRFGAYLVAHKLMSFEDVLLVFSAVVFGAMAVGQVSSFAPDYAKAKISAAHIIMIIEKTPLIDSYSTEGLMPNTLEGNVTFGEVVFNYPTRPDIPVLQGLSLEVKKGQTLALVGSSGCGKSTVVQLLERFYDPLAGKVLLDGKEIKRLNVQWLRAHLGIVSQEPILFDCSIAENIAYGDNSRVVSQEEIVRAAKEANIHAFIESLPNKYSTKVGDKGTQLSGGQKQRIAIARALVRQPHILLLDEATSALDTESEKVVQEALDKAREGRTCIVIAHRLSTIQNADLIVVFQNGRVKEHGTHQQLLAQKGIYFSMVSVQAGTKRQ

For `CN(C)C(=S)N/N=C1\C(=O)Nc2ccccc21` [Compound 7, (Z)-N,N-Dimethyl-2-(2-oxoindolin-3-ylidene)hydrazinecarbothioamide], in [1], the “P-gp EC50” value is recorded as “completely abolished the interaction with the P-gp”. For the same compound, the EC50 in data set [2] (Homo sapiens, BXPC-3, 48 h) was 2.52 ± 0.5 µM; in [3] (Mus musculus, 48 h), 3.14 ± 0.4 µM; in data set [5], 1.21 to 3.14 µM; in [7] (Mus musculus, Panc02, 48 h), 1.21 ± 0.1 µM; in [8], 18.3 ± 2.1 µM; in [11] (Homo sapiens, ASPC1, 48 h), 2.17 ± 0.3 µM. The EC50 is 2.83 ± 0.6 µM in [12] (Mus musculus, 48 h) and more than 100 µM in data set [14] (Homo sapiens, PANC-1, 48 h). In data set [4] (setting [17]), the “Mean tumor volume after conclusion of treatment” value (“Mean tumor volume” for short) is recorded as 328 mm^3. For the same compound, in [6], the “Rescue of cell death by NAC” value is recorded as “even higher levels of cell death”. Further, in data set [6], the “Rescue of cell death by α-tocopherol” value is on record as “no cells were rescued”. Besides, the PCV in data set [9] was 42.65 ± 2.85%. In [9], the “Necropsy/histology findings (pulmonary metastases, nephropathy)” value (from here on “Necropsy/histology findings”) was “foci of pulmonary metastases of the implanted tumor and a mild chronic progressive nephropathy”. For the same compound, the “Mouse weight at necropsy” value in data set [9] was found to be 19.5 ± 0.5 grams. Further, the “Increase of caspase-3 activity” value in data set [10] is “did not activate the caspase-3 at all”. Also, the “Interaction with the σ1 receptor” value in data set [13] is reported as “ruled out”.
Turning to `NC(=S)N/N=C1\C(=O)Nc2ccccc21` [Compound 8, (Z)-2-(2-Oxoindolin-3-ylidene)hydrazinecarbothioamide], the “P-gp EC50” value in data set [1] is reported as “completely abolished the interaction with the P-gp”. In addition, the EC50 in data set [2] (Homo sapiens, BXPC-3, 48 h) is more than 100 µM; in data set [3] (Mus musculus, 48 h), more than 100 µM; in data set [7] (Mus musculus, Panc02, 48 h), more than 100 µM; in data set [11] (Homo sapiens, ASPC1, 48 h), more than 100 µM; in [12] (Mus musculus, 48 h), more than 100 µM.
With `COc1cc2c(cc1OC)C(=O)N(CCCCN1C(=O)/C(=N\NC(=S)N(C)C)c3ccccc31)CC2` [Compound 9, (Z)-2-(1-(4-(6,7-Dimethoxy-1-oxo-3,4-dihydroisoquinolin-2(1H)-yl)butyl)-2-oxoindolin-3-ylidene)-N,N-dimethylhydrazinecarbothioamide], the EC50 turned out to be 5.93 ± 0.7 µM in [2] (Homo sapiens, BXPC-3, 48 h); 4.51 ± 0.8 µM in data set [3] (Mus musculus, 48 h); 2.18 ± 0.3 µM in data set [7] (Mus musculus, Panc02, 48 h); 5.74 ± 0.5 µM in [11] (Homo sapiens, ASPC1, 48 h); 5.62 ± 1.1 µM in data set [12] (Mus musculus, 48 h). Also, in [6], the “Rescue of cell death by NAC” value was “even higher levels of cell death”. Also, the “Rescue of cell death by α-tocopherol” value in data set [6] is given as “rescued the pancreatic cancer cells”. Also, the “Increase of caspase-3 activity” value in data set [10] was “did not activate the caspase-3 at all”.
As for `CCCCN1CCc2cc(OC)c(OC)cc2C1` [Compound 10, N-Butyl-6,7-dimethoxy-1,2,3,4-tetrahydroisoquinoline], the EC50 in data set [2] (Homo sapiens, BXPC-3, 48 h) was more than 100 µM; in [3] (Mus musculus, 48 h) it was more than 100 µM; in data set [7] (Mus musculus, Panc02, 48 h), more than 100 µM; in [11] (Homo sapiens, ASPC1, 48 h), more than 100 µM; in data set [12] (Mus musculus, 48 h) it was more than 100 µM.
With `CCCCN1CCN(C2CCCCC2)CC1` [Compound 11, 1-Butyl-4-cyclohexyl-piperazine], in data set [1], the “P-gp EC50” value was “complete loss of interaction with P-gp”. Besides, the EC50 in data set [2] (Homo sapiens, BXPC-3, 48 h) was more than 100 µM; in data set [3] (Mus musculus, 48 h), more than 100 µM; in [7] (Mus musculus, Panc02, 48 h) it was more than 100 µM; in [11] (Homo sapiens, ASPC1, 48 h), more than 100 µM; in data set [12] (Mus musculus, 48 h), more than 100 µM.
In the case of “(Z)-2-(1-(4-(6,7-Dimethoxy-3,4-dihydroisoquinolin-2(1H)-yl)butyl)-2-oxoindolin-3-ylidene)-N,N-dimethylhydrazinecarbothioamide [Compound 1]”, the EC50 in data set [2] (48 hr treatment, MTT) is 2.34 ± 0.8 µM; in [3] (48 hr treatment, MTT) it was 6.49 ± 1 µM; in data set [7] (48 hr treatment, MTT), 1.33 ± 0.2 µM; in [8], 14.6 ± 2.2 µM; in data set [11] (48 hr treatment, MTT) it was 2.01 ± 0.6 µM; in [12] (48 hr treatment, MTT), 6.92 ± 0.9 µM. Further, the EC50 in data set [16] is 1.17 to 14.7 µM; in [14] (48 hr treatment, MTT) it was 14.6 ± 2.1 µM. The “Mean tumor volume” value was “statistically similar to vehicle” in data set [4] (setting [17]) and 205 mm^3 in data set [4] (setting [18]). For the same compound, in data set [6], the “Rescue of cell death by α-tocopherol” value was “rescued the pancreatic cancer cells”. For the same compound, in data set [15], the “Mitochondrial superoxide production, increase of mean fluorescence intensity” value came to 6 fold. In data set [9], the Treatment-related deaths entry is listed as “without experiencing any treatment-related deaths”. The PCV in data set [9] was determined as 45.45 ± 4.15%. Further, in [9], the “Necropsy/histology findings” value is reported as “not noticed”. The “Mouse weight at necropsy” value in data set [9] was found to be 17.5 ± 0.5 grams. Besides, the “Increase of caspase-3 activity” value in data set [10] is “did not activate the caspase-3 at all”. Also, the “Interaction with the σ1 receptor” value in data set [13] is reported as “ruled out”.
With “(Z)-2-[1-[4-(4-Cyclohexylpiperazin-1-yl)butyl]-2-oxoindolin-3-ylidene]-N,N-dimethylhydrazinecarbothioamide [Compound 2]”, the EC50 in data set [2] (48 hr treatment, MTT) was 6.15 ± 0.6 µM; in data set [3] (48 hr treatment, MTT), 6.18 ± 0.3 µM; in data set [7] (48 hr treatment, MTT) it was 1.17 ± 0.4 µM; in data set [8] it was 10.8 ± 1.3 µM; in data set [11] (48 hr treatment, MTT) it was 3.86 ± 0.2 µM; in data set [12] (48 hr treatment, MTT), 7.32 ± 0.8 µM. Moreover, the EC50 in data set [16] is 1.17 to 14.7 µM; in data set [14] (48 hr treatment, MTT), 8.73 ± 0.8 µM. For the same compound, the entries for the “Mean tumor volume” value in [4] (setting [17]) and in [4] (setting [18]) were “statistically similar to vehicle” and 196 mm^3, respectively. In data set [6], the “Rescue of cell death by α-tocopherol” value is “rescued the pancreatic cancer cells”. The “Mitochondrial superoxide production, increase of mean fluorescence intensity” value in data set [15] is given as 20 fold. Besides, the Treatment-related deaths result in data set [9] is listed as “without experiencing any treatment-related deaths”. The same compound had a PCV in [9] of 51 ± 3.8%. Further, the “Necropsy/histology findings” value in data set [9] is “not noticed”. In addition, the “Mouse weight at necropsy” value in data set [9] was determined as 19 ± 1 grams. Further, the “Increase of caspase-3 activity” value in data set [10] was found to be 6 fold. Also, in data set [13], the “Interaction with the σ1 receptor” value was “ruled out”.

For orientation: EC50 means the midpoint of the concentration-response curve.
